Measured values taken from ChEMBL document CHEMBL5584288, “Synthesis, biological evaluation and metadynamics simulations of novel N-methyl β-sheet breaker peptides as inhibitors of Alzheimer's β-amyloid fibrillogenesis” (RSC Med Chem, 2024).
Calls of active or inactive are those of the source. No cut-off for these calls is given here. Square brackets hold non-standard residues; d marks the D form. Peptide text beside a SMILES is read from it. Sar = CNCC(=O)O

Columns and labels:
SH-SY5Y [1] = assay: Cytotoxicity against human SH-SY5Y cells assessed as reduction in cell viability at 10 to 100 uM after 48 hrs by MTT assay; assay type: toxicity, cell-based; settings: dose 10-100 µM
Method in brief: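 Human SH-SY5Y neuroblastoma cells in DMEM with 10% FBS, penicillin/streptomycin, 37 °C, 5% CO2. Seeded at 1.5 × 10^4 per well, treated after 24 h, exposed 48 h. MTT 0.50 mg mL⁻¹ for 4 h at 37 °C, formazan dissolved in DMSO, absorbance 570 nm. Viability expressed as % mitochondrial redox activity of untreated control.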

SH-SY5Y [2] = assay: Cytoprotective activity against amyloid beta (25 to 35 residues)-induced toxicity in human SH-SY5Y cells assessed as increase in cell viability at 10 uM incubated for 24 hrs by MTT assay relative to control; assay type: functional
Method in brief: (§1)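 SH-SY5Y cells seeded at 2.0 × 10^4 per well, after 24 h exposed to Aβ25–35 (100.0 μM; DMSO stock 12.5 mM) for 48 h, washed twice with PBS, then given test peptides for a further 24 h. MTT read-out as in cytotoxicity assay. Viability relative to untreated control cells. Mean ± SD of six measurements from three independent experiments.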

[3] = target: Amyloid-beta precursor protein (Homo sapiens) (UniProt P05067); assay: Inhibition of amyloid beta (1 to 42) (unknown origin) aggregation assessed as reduction in amyloid beta fibril formation at 200 uM incubated for 12 hrs by ThT-based fluorescence analysis
Method in brief: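 Aβ1–42 (20 μM) incubated alone or with peptide (200 μM, tenfold molar excess) plus ThT (10 μM) in 20 mM Tris-HCl pH 7.4 at 20 °C. Real-time fluorescence (excitation 450 nm, emission 482 nm) recorded every 30 min for ~12 h. Intensity plotted against time. Three independent experiments.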

SH-SY5Y [4] = assay: Cytoprotective activity against amyloid beta (25 to 35 residues)-induced toxicity in human SH-SY5Y cells assessed as increase in cell viability incubated for 24 hrs by MTT assay; assay type: functional, cell-based; settings: dose 10-100 µM; method in brief: as §1
[5] = Drug uptake in human SH-SY5Y cells at 100 uM by UHPLC-HR MS analysis; assay type: ADME, cell-based
Method in brief: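 SH-SY5Y cells seeded at 2.0 × 10^6 per 100 mm dish, treated after 24 h with peptides (100 μM) in FBS-free medium. Cell pellets quenched and extracted, sonicated 5 min, centrifuged 3500 rpm at 0 °C for 10 min. Supernatant lyophilized, reconstituted in acetonitrile and analysed by UHPLC-HR TOF-MS/MS, with extracted ion chromatograms of protonated molecular ions.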

SH-SY5Y [6] = assay: Cytoprotective activity against amyloid beta (25 to 35 residues)-induced toxicity in human SH-SY5Y cells assessed as increase in cell viability at 100 uM incubated for 24 hrs by MTT assay relative to control; assay type: functional; method in brief: as §1

Chain of Amyloid-beta precursor protein (Homo sapiens) (P05067 whole entry): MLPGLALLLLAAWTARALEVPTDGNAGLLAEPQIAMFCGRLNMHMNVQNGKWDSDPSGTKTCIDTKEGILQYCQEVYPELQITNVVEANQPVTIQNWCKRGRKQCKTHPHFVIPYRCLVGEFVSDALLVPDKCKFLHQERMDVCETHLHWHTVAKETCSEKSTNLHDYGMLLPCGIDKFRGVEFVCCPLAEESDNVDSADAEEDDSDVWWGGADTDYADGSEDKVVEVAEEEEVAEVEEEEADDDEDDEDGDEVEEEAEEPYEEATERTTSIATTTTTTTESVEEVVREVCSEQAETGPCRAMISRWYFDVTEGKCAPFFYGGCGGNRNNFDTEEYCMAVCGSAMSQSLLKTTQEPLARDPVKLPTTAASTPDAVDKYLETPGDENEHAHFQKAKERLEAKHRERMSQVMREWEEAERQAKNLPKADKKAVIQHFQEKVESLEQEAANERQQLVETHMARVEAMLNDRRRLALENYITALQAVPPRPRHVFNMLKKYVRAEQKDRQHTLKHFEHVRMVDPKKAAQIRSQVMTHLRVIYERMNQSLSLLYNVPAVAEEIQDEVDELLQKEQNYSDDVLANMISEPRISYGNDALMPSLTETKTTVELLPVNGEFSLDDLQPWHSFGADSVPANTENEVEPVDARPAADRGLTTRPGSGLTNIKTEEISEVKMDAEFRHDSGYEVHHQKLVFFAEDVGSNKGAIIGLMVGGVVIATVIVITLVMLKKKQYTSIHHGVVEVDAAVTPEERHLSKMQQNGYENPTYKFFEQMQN

| inhibition [3] | Drug uptake [5] | Molecule | Activity (SH-SY5Y [1]) | Activity (SH-SY5Y [2]) [%] | Activity (SH-SY5Y [4]) | Activity (SH-SY5Y [6]) [%] |
| --- | --- | --- | --- | --- | --- | --- |
| Active |  | CC[C@H](C)[C@H](NC(C)=O)C(=O)N[C@H](C(=O)N(C)CC(=O)N[C@@H](CC(C)C)C(=O)N[C@@H](CCSC)C(=O)N[C@H](C(=O)NCC(=O)N(C)CC(=O)N[C@H](C(N)=O)C(C)C)C(C)C)[C@@H](C)CC |  |  |  |  |
| Active | Active | CC(=O)N[C@@H](CCCCN)C(=O)N(C)CC(=O)N[C@H](C(=O)N[C@@H](Cc1ccccc1)C(=O)N[C@@H](Cc1ccccc1)C(=O)N(C)CC(=O)N[C@@H](CCC(=O)O)C(N)=O)C(C)C (Ac-K[Sar]VFF[Sar]E-NH2) | Non-Toxic |  | Dose-Dependent Effect | 142.1 |
| Active |  | CC(=O)N[C@@H](Cc1ccccc1)C(=O)N[C@@H](CCCCN)C(=O)N[C@@H](CCC(=O)O)C(=O)N(C)CC(=O)N(C)CC(=O)N[C@H](C(N)=O)C(C)C (Ac-FKE[Sar][Sar]V-NH2) |  |  |  |  |

The next lines start with the molecule.

| Molecule | inhibition [3] | Drug uptake [5] | Activity (SH-SY5Y [1]) | Activity (SH-SY5Y [2]) [%] | Activity (SH-SY5Y [4]) | Activity (SH-SY5Y [6]) [%] |
| --- | --- | --- | --- | --- | --- | --- |
| CC(=O)N[C@@H](CCCCN)C(=O)N(C)CC(=O)N[C@H](C(=O)N[C@@H](Cc1ccccc1)C(=O)N(C)CC(=O)N[C@@H](CCC(=O)O)C(N)=O)C(C)C (Ac-K[Sar]VF[Sar]E-NH2) | Active | Active | Non-Toxic | ~30 | Dose-Dependent Effect |  |
| Ac-LPFFD-NH2 | Active |  | Non-Toxic |  | Dose-Dependent Effect | 110.8 |
